Active and inactive are the calls of the source.
Experiments:
[1] = molecular target: T1, Toll-like receptor 4 (Mus musculus) (UniProt Q9QUK6); test: Inhibition of TLR4 in BALB/c mouse BMDM assessed as downregulation of LPS-stimulated IL-12p40 level at 5 ug/ml preincubated for 18 hrs followed by LPS challenge measured after 24 hrs by ELISA relative to control
T1 sequence (whole entry): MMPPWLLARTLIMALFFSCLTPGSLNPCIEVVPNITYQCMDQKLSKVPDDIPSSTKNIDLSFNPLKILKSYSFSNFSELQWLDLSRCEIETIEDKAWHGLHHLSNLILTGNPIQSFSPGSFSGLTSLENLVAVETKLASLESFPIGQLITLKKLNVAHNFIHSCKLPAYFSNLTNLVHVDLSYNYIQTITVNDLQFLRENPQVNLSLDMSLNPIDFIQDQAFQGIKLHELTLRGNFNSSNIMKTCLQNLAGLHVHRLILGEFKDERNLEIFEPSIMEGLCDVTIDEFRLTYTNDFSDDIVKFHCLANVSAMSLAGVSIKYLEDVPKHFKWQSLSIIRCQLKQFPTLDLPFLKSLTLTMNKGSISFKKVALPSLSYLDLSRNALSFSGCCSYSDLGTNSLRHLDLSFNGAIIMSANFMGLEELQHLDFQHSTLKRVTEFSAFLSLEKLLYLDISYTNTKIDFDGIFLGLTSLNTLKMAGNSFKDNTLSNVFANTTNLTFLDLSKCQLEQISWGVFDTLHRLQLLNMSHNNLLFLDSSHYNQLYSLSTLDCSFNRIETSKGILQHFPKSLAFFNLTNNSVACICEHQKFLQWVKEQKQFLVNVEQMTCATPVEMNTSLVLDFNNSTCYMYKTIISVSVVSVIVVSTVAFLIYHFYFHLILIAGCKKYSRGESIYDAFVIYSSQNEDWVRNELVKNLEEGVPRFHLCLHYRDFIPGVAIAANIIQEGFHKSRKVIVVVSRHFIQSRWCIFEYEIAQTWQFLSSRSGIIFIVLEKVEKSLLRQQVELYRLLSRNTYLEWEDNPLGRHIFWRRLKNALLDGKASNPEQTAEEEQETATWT
In short: (§1)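 BALB/c male bone marrow macrophages were differentiated 7 days with L929 supernatant (≥99% CD11b+/F4/80+). Cells were plated at 2 × 10^5/well in triplicate, rested overnight, and given compounds at 5 μg/mL for 18 h. They were then stimulated with 100 ng/mL S. minnesota LPS, 10 ng/mL Pam3CSK4 (BLP) or 0.01 μM CpG for 24 h. Supernatant IL-12p40 and IL-6 were measured by ELISA (sensitivity 16 pg/mL).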

TLR2/TLR6 (Mus musculus) [2] = molecular target: T2, TLR2/TLR6 (Mus musculus) (UniProt Q9QUN7+Q9EPW9); test: Inhibition of TLR2/6 in BALB/c mouse BMDM assessed as downregulation of BLP-stimulated IL-6 level at 5 ug/ml preincubated for 18 hrs followed by BLP challenge measured after 24 hrs by ELISA relative to control; format: protein-complex assay; in short: as §1
TLR2/TLR6 (Mus musculus) [3] = molecular target: T2, TLR2/TLR6 (Mus musculus); test: Inhibition of TLR2/6 in BALB/c mouse BMDM assessed as downregulation of BLP-stimulated IL-12p40 level at 5 ug/ml preincubated for 18 hrs followed by BLP challenge measured after 24 hrs by ELISA relative to control; format: protein-complex assay; in short: as §1
[4] = molecular target: T3, Toll-like receptor 9 (Mus musculus) (UniProt Q9EQU3); test: Inhibition of TLR9 in BALB/c mouse BMDM assessed as downregulation of CpG-stimulated IL-6 level at 5 ug/ml preincubated for 18 hrs followed by CpG challenge measured after 24 hrs by ELISA relative to control; in short: as §1
T3 sequence (whole entry): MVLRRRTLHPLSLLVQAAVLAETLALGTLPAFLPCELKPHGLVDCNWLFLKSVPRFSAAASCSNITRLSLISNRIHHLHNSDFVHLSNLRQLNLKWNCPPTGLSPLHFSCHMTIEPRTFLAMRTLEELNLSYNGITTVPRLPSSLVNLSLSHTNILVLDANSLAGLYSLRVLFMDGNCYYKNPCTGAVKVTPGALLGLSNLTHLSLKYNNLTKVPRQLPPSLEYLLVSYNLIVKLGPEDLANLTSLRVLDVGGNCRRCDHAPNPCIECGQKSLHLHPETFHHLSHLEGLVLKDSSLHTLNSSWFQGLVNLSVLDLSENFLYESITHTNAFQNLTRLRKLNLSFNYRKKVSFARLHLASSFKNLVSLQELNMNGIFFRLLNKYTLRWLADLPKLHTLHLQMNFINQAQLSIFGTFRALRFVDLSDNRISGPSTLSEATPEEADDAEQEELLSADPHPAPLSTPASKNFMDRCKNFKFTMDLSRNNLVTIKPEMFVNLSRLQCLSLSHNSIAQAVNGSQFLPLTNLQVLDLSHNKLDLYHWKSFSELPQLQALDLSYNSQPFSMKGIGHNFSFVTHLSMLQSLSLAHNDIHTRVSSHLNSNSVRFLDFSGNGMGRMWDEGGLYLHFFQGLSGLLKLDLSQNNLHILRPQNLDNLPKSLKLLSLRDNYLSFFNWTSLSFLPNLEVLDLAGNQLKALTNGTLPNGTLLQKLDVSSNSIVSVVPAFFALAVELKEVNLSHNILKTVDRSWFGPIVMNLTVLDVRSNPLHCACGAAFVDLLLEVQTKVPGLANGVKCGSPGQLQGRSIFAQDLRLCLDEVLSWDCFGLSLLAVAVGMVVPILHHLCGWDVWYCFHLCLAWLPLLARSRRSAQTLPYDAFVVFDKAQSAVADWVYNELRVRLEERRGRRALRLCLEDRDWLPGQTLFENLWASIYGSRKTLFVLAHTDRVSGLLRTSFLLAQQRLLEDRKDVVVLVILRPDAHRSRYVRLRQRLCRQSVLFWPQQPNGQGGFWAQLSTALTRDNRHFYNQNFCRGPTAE

[5] = molecular target: T1, Toll-like receptor 4 (Mus musculus); test: Inhibition of TLR4 in BALB/c mouse BMDM assessed as downregulation of LPS-stimulated IL-6 level at 5 ug/ml preincubated for 18 hrs followed by LPS challenge measured after 24 hrs by ELISA relative to control; in short: as §1
[6] = molecular target: T3, Toll-like receptor 9 (Mus musculus); test: Inhibition of TLR9 in BALB/c mouse BMDM assessed as downregulation of CpG-stimulated IL-12p40 level at 5 ug/ml preincubated for 18 hrs followed by CpG challenge measured after 24 hrs by ELISA relative to control; in short: as §1

Measured: inhibition

CN(C)CCNC(=O)Cc1ccccc1
inactive: TLR2/TLR6 (Mus musculus) [2] | TLR2/TLR6 (Mus musculus) [3] | [5] | [6]
active: [1] | [4]

COc1cccc(C(=O)NCCN(C)C)c1
inactive: TLR2/TLR6 (Mus musculus) [2] | [5] | [6]
active: [1] | TLR2/TLR6 (Mus musculus) [3] | [4]

O=S(=O)(Cc1ccc2ccccc2c1)NCCN1CCOCC1
inactive: [1] | TLR2/TLR6 (Mus musculus) [2]
active: TLR2/TLR6 (Mus musculus) [3] | [4] | [5] | [6]

CC[C@@H](C)NCCS(=O)(=O)Cc1cccc(F)c1
active: TLR2/TLR6 (Mus musculus) [2] | TLR2/TLR6 (Mus musculus) [3]
inactive: [1] | [4] | [5] | [6]

CN(C)CCN(C)CCS(=O)(=O)NCc1ccc(Br)cc1
inactive: TLR2/TLR6 (Mus musculus) [3] | [4] | [5]
active: [1] | TLR2/TLR6 (Mus musculus) [2] | [6]

O=S(=O)(CCN1CCOCC1)NCc1ccccc1
inactive: [1] | TLR2/TLR6 (Mus musculus) [2] | TLR2/TLR6 (Mus musculus) [3] | [4] | [5] | [6]

O=C(CCN1CCOCC1)NCc1cccc2cnccc12
active: TLR2/TLR6 (Mus musculus) [3]
inactive: [1] | TLR2/TLR6 (Mus musculus) [2] | [4] | [5] | [6]

Cc1ccc(CS(=O)(=O)NCCCN(C)C)cc1
inactive: [1] | TLR2/TLR6 (Mus musculus) [2] | TLR2/TLR6 (Mus musculus) [3] | [4] | [5] | [6]

O=C(Cc1ccccc1)NCCN1CCOCC1
active: [1] | [4] | [6]
inactive: TLR2/TLR6 (Mus musculus) [2] | TLR2/TLR6 (Mus musculus) [3] | [5]

Cc1ccc(CP(=O)(O)OCCN(C)C)cc1
inactive: [1] | TLR2/TLR6 (Mus musculus) [2] | TLR2/TLR6 (Mus musculus) [3] | [4] | [5] | [6]

C[N+]1(CCCS(=O)(=O)Cc2ccc(Br)cc2)CCOCC1
inactive: [1] | TLR2/TLR6 (Mus musculus) [2] | TLR2/TLR6 (Mus musculus) [3] | [4] | [5] | [6]

Cc1ccc(CS(=O)(=O)NCCN2CCOCC2)cc1
inactive: [1] | TLR2/TLR6 (Mus musculus) [2] | TLR2/TLR6 (Mus musculus) [3] | [4] | [5] | [6]

Cc1ccc(CS(=O)(=O)CCN2CCCC2)cc1
active: [1] | TLR2/TLR6 (Mus musculus) [2] | TLR2/TLR6 (Mus musculus) [3] | [5]
inactive: [4] | [6]

C[N+]1(CCCS(=O)(=O)Cc2ccc(Br)cc2)CCCC1
inactive: [1] | TLR2/TLR6 (Mus musculus) [2] | TLR2/TLR6 (Mus musculus) [3] | [4] | [5] | [6]

Cc1ccc(CNS(=O)(=O)CCN2CCCC2)cc1
inactive: [1] | TLR2/TLR6 (Mus musculus) [2] | TLR2/TLR6 (Mus musculus) [3] | [4] | [5] | [6]

COc1ccc2c(CS(=O)(=O)NCCN(C)C)cc(=O)oc2c1
active: [1] | TLR2/TLR6 (Mus musculus) [3]
inactive: TLR2/TLR6 (Mus musculus) [2] | [4] | [5] | [6]

CN1CCN(CCS(=O)(=O)c2ccccc2)CC1
inactive: [1] | TLR2/TLR6 (Mus musculus) [2] | TLR2/TLR6 (Mus musculus) [3] | [4] | [5] | [6]

O=S(=O)(CCN1CCCC1)NCc1ccc(F)cc1
active: [4] | [5] | [6]
inactive: [1] | TLR2/TLR6 (Mus musculus) [2] | TLR2/TLR6 (Mus musculus) [3]

O=S(=O)(Cc1ccc(Br)cc1)NCCN1CCOCC1
inactive: [1] | TLR2/TLR6 (Mus musculus) [2] | TLR2/TLR6 (Mus musculus) [3] | [4] | [5] | [6]

O=S(=O)(CCN1CCOCC1)NCc1ccc(F)cc1
active: TLR2/TLR6 (Mus musculus) [2] | [4] | [5] | [6]
inactive: [1] | TLR2/TLR6 (Mus musculus) [3]

CC(C)NCCS(=O)(=O)c1ccccc1
inactive: [1] | TLR2/TLR6 (Mus musculus) [2] | [4] | [5] | [6]
active: TLR2/TLR6 (Mus musculus) [3]

O=[N+]([O-])c1ccc(CNS(=O)(=O)CCN2CCOCC2)cc1
inactive: [1] | TLR2/TLR6 (Mus musculus) [2] | TLR2/TLR6 (Mus musculus) [3] | [4] | [5] | [6]

CN(C)CCNS(=O)(=O)Cc1ccccc1
inactive: [1] | TLR2/TLR6 (Mus musculus) [2] | TLR2/TLR6 (Mus musculus) [3] | [4] | [5] | [6]

CCCNCCS(=O)(=O)c1ccccc1
active: TLR2/TLR6 (Mus musculus) [2] | TLR2/TLR6 (Mus musculus) [3]
inactive: [1] | [4] | [5] | [6]

— ChEMBL document CHEMBL3108700, “Designing anti-inflammatory drugs from parasitic worms: a synthetic small molecule analogue of the Acanthocheilonema viteae product ES-62 prevents development of collagen-induced arthritis” (J Med Chem, 2013)
